Measured values as given in ChEMBL document CHEMBL1150385, “Synthesis and evaluation of [2-(4-quinolyloxy)phenyl]methanone derivatives: novel selective inhibitors of transforming growth factor-beta kinase” (J Med Chem, 2008).

Tests used:
[1] = Inhibition of TGF-beta expressed in human A549 cells assessed as luciferase activity after 4 hrs by Smad2/3 reporter assay; assay type: cell-based
How it was run: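 A549 human lung epithelial cells stably carrying a luciferase reporter driven by four tandem Smad2/3 binding sequences (p(SBE)4-Luc); cells given test compound together with TGF-β1 (2 ng/ml), cultured 4 h, then luciferase activity read by chemiluminescence (Steady Glo); IC50 values reported.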

TGF-beta receptor type-1 = target: T1, TGF-beta receptor type-1 (Homo sapiens, UniProt P36897); test: Inhibition of ALK5 by filter binding assay
T1 sequence (P36897 whole entry): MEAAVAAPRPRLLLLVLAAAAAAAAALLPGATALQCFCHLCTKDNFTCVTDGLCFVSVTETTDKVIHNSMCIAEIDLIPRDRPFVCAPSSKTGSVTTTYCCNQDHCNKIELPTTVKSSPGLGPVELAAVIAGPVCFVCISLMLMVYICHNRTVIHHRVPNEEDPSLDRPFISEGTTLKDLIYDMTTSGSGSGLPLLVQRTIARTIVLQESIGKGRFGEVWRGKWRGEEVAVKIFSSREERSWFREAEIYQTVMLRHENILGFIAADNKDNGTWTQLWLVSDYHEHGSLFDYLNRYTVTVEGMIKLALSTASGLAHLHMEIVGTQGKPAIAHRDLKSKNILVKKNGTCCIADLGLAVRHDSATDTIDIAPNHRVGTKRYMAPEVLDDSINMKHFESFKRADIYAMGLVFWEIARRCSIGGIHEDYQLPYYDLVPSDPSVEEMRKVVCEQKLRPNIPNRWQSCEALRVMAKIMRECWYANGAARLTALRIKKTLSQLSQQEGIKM

[2] = target: Proto-oncogene tyrosine-protein kinase Src (Homo sapiens, UniProt P12931); test: Inhibition of c-Src
Proto-oncogene tyrosine-protein kinase Src, sequence (P12931 2-536 limits assumed): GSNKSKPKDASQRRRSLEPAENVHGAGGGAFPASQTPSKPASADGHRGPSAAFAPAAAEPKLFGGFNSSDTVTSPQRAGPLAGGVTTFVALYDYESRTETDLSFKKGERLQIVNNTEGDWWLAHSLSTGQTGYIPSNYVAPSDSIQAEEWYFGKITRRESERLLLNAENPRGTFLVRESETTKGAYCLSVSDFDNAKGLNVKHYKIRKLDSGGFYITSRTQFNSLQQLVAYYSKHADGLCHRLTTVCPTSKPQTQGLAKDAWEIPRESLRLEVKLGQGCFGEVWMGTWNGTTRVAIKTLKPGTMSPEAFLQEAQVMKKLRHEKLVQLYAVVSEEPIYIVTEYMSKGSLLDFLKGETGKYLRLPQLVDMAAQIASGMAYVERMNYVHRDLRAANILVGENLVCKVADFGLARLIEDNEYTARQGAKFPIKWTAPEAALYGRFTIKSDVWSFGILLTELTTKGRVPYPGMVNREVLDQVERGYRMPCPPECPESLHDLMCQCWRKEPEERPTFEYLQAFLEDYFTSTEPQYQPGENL

[3] = Inhibition of TGF-beta mediated Smad2 phosphorylation in human A549 cells after 30 mins by Western blot; assay type: cell-based; details: A549, 0.5 h

SMILES | IC50 [1] | also measured
COc1ccc(C(C)=O)c(Oc2ccnc3cc(OC)c(OC)cc23)c1 | 8800 nM | –
CCC(=O)c1cc(OC)ccc1Oc1ccnc2cc(OC)c(OC)cc12 | 1100 nM | –
COc1cc2nccc(Oc3cc(C)c(C)cc3C(=O)c3ccccc3)c2cc1OC | 1400 nM | –
COc1cc2nccc(Oc3ccc(C)cc3C(=O)N3CCCCC3)c2cc1OC | > 10000 nM | –
COc1cc2nccc(Oc3cc(C)c(Cl)cc3C(C)=O)c2cc1OC | 420 nM | –
CCc1ccc(Oc2ccnc3cc(OC)c(OC)cc23)c(C(C)=O)c1 | 830 nM | –
COc1ccc(Oc2ccnc3cc(OC)c(OC)cc23)c(C(=O)c2ccccc2)c1 | > 10000 nM | –
COc1ccc(C(=O)c2ccccc2)c(Oc2ccnc3cc(OC)c(OC)cc23)c1 | 4900 nM | –
COc1cc2nccc(Oc3ccc(Br)cc3C(=O)c3ccccc3)c2cc1OC | 3200 nM | –
COc1cc2nccc(Oc3ccc(Cl)cc3C(=O)c3ccccc3)c2cc1OC | 2700 nM | –
CCCOc1ccc(Oc2ccnc3cc(OC)c(OC)cc23)c(C(C)=O)c1 | > 10000 nM | –
CCCc1ccc(Oc2ccnc3cc(OC)c(OC)cc23)c(C(C)=O)c1 | 540 nM | –
COc1cc2nccc(Oc3cc(C)c(C)cc3C(C)=O)c2cc1OC | 370 nM | IC50 (TGF-beta receptor type-1): 630 nM; IC50 [3]: 500 nM; IC50 [2]: 13000 nM
CCCCc1ccc(Oc2ccnc3cc(OC)c(OC)cc23)c(C(C)=O)c1 | 2200 nM | –
COc1cc2nccc(Oc3ccccc3C(C)=O)c2cc1OC | > 10000 nM | –
CCC(=O)c1ccc(OC)cc1Oc1ccnc2cc(OC)c(OC)cc12 | 1800 nM | –
CCOc1ccc(Oc2ccnc3cc(OC)c(OC)cc23)c(C(C)=O)c1 | 5600 nM | –
COc1cc2nccc(Oc3cc(C)c(Cl)cc3C(=O)c3ccccc3)c2cc1OC | 2100 nM | –
COc1cc(Oc2ccnc3cc(OC)c(OC)cc23)c(C(C)=O)cc1OC | > 10000 nM | –
COc1ccc(Oc2ccnc3cc(OC)c(OC)cc23)c(C(C)=O)c1 | 590 nM | –
COc1cc2nccc(Oc3ccccc3C(=O)c3ccccc3)c2cc1OC | 4700 nM | IC50 (TGF-beta receptor type-1): 16000 nM; IC50 [2]: 4500 nM

Second part, led by results:

IC50 [1] | SMILES | also measured
620 nM | CCC(=O)c1cc(C)ccc1Oc1ccnc2cc(OC)c(OC)cc12 | –
2300 nM | COc1cc2nccc(Oc3ccc(C)cc3C(C)=O)c2cc1OC | IC50 (TGF-beta receptor type-1): 4400 nM; IC50 [2]: 8400 nM
2200 nM | COc1cc2nccc(Oc3ccc(C)cc3C(=O)C3CCCC3)c2cc1OC | –
> 10000 nM | COc1cc2nccc(Oc3ccc(C)cc3C=O)c2cc1OC | –
2700 nM | COc1cc2nccc(Oc3ccc(C)cc3C(=O)c3ccco3)c2cc1OC | –
2500 nM | COc1cc2nccc(Oc3ccc(C)cc3C(=O)c3ccno3)c2cc1OC | –
640 nM | COc1cc2nccc(Oc3ccc(C)cc3C(=O)c3ccccc3)c2cc1OC | IC50 (TGF-beta receptor type-1): 2700 nM; IC50 [3]: 500 nM; IC50 [2]: 1700 nM
8500 nM | COc1cc2nccc(Oc3ccc(C)cc3C(=O)c3ccc(C(C)(C)C)cc3)c2cc1OC | –
5500 nM | COc1cc2nccc(Oc3cc(C)ccc3C(C)=O)c2cc1OC | –
3800 nM | COc1cc2nccc(Oc3ccc(F)cc3C(C)=O)c2cc1OC | –
